Data reported in ChEMBL document CHEMBL5038599, “Identification of Thiazoyl Guanidine Derivatives as Novel Antifungal Agents Inhibiting Ergosterol Biosynthesis for Treatment of Invasive Fungal Infections” (J Med Chem, 2021).
≈ marks a conversion by molar mass, not a printed value. Calls of active or inactive are those of the source. The rule behind the calls is not given here.

What was measured:
[1] = tested on: Aspergillus fumigatus; test: Antifungal activity against Aspergillus fumigatus ATCC 204305 assessed as inhibition of fungal growth […] by broth microdilution method; type: functional
[2] = tested on: Candida albicans; test: Antifungal activity against Candida albicans ATCC 90028 assessed as inhibition of fungal growth incubated for 24 hrs by broth microdilution method; type: functional
In short: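 Yeast cells were adjusted to about 2 × 10³ CFU/mL and broth microdilution was run for 24 h at 35 °C. Medium was YNB with 2% glucose and complete amino-acid mix, buffered to pH 7.0 with 50 mM MOPS. MIC was the lowest concentration giving >50% growth reduction versus untreated control, read by optical density at 600 nm.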

[3] = Metabolic stability in human liver microsomes assessed as parent compound remaining at 0.5 uM incubated for 30 mins by LC/MS/MS analysis; type: ADME, Microsome; conditions: read-out: Stability
In short: (§1)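 Compound at 0.5 μM was incubated with liver microsomes at 0.5 mg protein/mL at 37 °C. Buffer was 50 mM Tris-HCl pH 7.4 with 150 mM KCl, 10 mM MgCl2 and 1 mM NADPH. Reactions were stopped at 0 and 30 min with MeCN/MeOH 1:1. Percent remaining was taken from LC/MS/MS peak area ratio, in duplicate.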

[4] = Metabolic stability in rat liver microsomes assessed as parent compound remaining at 0.5 uM incubated for 30 mins by LC/MS/MS analysis; type: ADME, Microsome; conditions: read-out: Stability; in short: as §1
[5] = Unbound fraction in Sprague-Dawley rat at 0.5 mg/kg, iv measured upto 1440 mins by LC/MS/MS analysis; type: ADME, organism-based; conditions: in vivo
[6] = Clearance in Sprague-Dawley rat at 0.5 mg/kg, iv measured upto 1440 mins by LC/MS/MS analysis; type: ADME, organism-based; conditions: in vivo
[7] = Volume of distribution at steady state in Sprague-Dawley rat at 0.5 mg/kg, iv measured upto 1440 mins by LC/MS/MS analysis; type: ADME, organism-based; conditions: in vivo, read-out: Vdss
[8] = tested on: Aspergillus fumigatus; test: Antifungal activity against Aspergillus fumigatus ATCC 204305 assessed as inhibition of fungal growth incubated for 48 hrs in presence of 50% heat-inactivated bovine serum by broth microdilution method; type: functional; conditions: ATCC 204305, 48 h, in the assay text read “incubated for 48 hrs” for “incubated for 24 hrs”
In short: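 Broth microdilution per CLSI M38-A2 with modifications. Conidia at about 1 × 10⁴ CFU/mL were grown for 48 h at 35 °C in YNB with 2% glucose and complete amino-acid mix, buffered to pH 7.0 with 50 mM MOPS. Medium was with or without 50% heat-inactivated bovine serum. MIC was the lowest concentration giving no visible growth.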

[9] = tested on: Aspergillus fumigatus; test: Antifungal activity against Aspergillus fumigatus ATCC 204305 assessed as inhibition of fungal growth incubated for 48 hrs by broth microdilution method; conditions: ATCC 204305, 48 h
[10] = tested on: Aspergillus fumigatus; test: Antifungal activity against pan-azole resistant Aspergillus fumigatus SR47013 harbouring Cyp51A Y121F mutant assessed as inhibition of fungal growth incubated for 48 hrs by broth microdilution method; conditions: SR47013, 48 h
[11] = tested on: Mus musculus; test: In vivo antifungal activity against Aspergillus fumigatus infected in ICR mouse assessed as log reduction in fungal burden with 18S rRNA in kidney at 30 mg/kg, iv administered at 2 to 50 hrs post-inoculation and measured after 60 hrs by RT-qPCR analysis; type: functional
In short: (§2)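 Male ICR mice (5 weeks) were immunosuppressed with intraperitoneal cyclophosphamide, 150 mg/kg on day −4 and 100 mg/kg on day −1. Mice were infected intravenously with about 1.5 × 10⁵ conidia in saline. Tail-vein dosing was at 2, 16, 21, 26, 40, 45 and 50 h, in 5% DMSO/5% Cremophor EL/4% glucose or 5% glucose. Samples were taken at 60 h, five mice per group, and analysed by Dunnett's test against untreated controls.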

[12] = tested on: Mus musculus; test: In vivo antifungal activity against Aspergillus fumigatus infected in ICR mouse assessed as reduction in serum-galactomannan at 30 mg/kg, iv administered at 2 to 50 hrs post-inoculation and measured after 60 hrs by GM analysis; type: functional, organism-based; in short: as §2
[13] = AUC in ICR mouse at 30 mg/kg, iv measured upto 360 mins by LC/MS/MS analysis; type: ADME, organism-based; design: route intravenous, dose 30 mg/kg, time <=360; conditions: in vivo
In short: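 Male ICR mice, 6 weeks old. Dosed iv via tail vein at 30 mg/10 mL/kg (n = 3). The test agent was a solution in 5% DMSO, 5% Cremophor EL and 4% glucose; the reference azole was in 5% glucose. Blood (EDTA-2K plus heparin) was taken at 5, 30, 60, 180 and 360 min and spun to plasma. Proteins were precipitated with methanol before LC/MS/MS.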

[14] = tested on: Aspergillus fumigatus; test: Inhibition of Sterol methyl transferase in Aspergillus fumigatus ATCC 204305 assessed as accumulation of lanosterol at 0.5 ug/mL measured per 100 mg of mycelia by LC/MS analysis (Rvb= 0 nmol); conditions: dose 0.5 µg/ml
In short: (§3)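 Conidia at 1 × 10⁴ CFU/mL were grown 24 h at 35 °C in YNB with 2% glucose and amino-acid mix, then compound was added and cultures ran a further 24 h. Mycelia were filtered and saponified in 25% ethanolic KOH at 85 °C for 1 h. Sterols were extracted into n-hexane, dried under N₂ at 40 °C and redissolved in acetone at 200 μL per 100 mg dry mycelium. Separation used a C18 column at 40 °C with an acetonitrile gradient.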

[15] = tested on: Aspergillus fumigatus; test: Inhibition of Sterol methyl transferase in Aspergillus fumigatus ATCC 204305 assessed as accumulation of eburicol at 0.5 ug/ml measured per 100 mg of mycelia by LC/MS analysis (Rvb= 0 nmol); conditions: dose 0.5 µg/ml; in short: as §3
[16] = tested on: Aspergillus fumigatus; test: Inhibition of Sterol methyl transferase in Aspergillus fumigatus ATCC 204305 assessed as accumulation of zymosterol at 0.5 ug/mL measured per 100 mg of mycelia by LC/MS analysis (Rvb= 0 nmol); conditions: dose 0.5 µg/ml; in short: as §3
[17] = tested on: Aspergillus fumigatus; test: Inhibition of Sterol methyl transferase in Aspergillus fumigatus ATCC 204305 assessed as accumulation of ergosterol at 0.5 ug/mL measured per 100 mg of mycelia by LC/MS analysis (Rvb= 144 nmol); conditions: dose 0.5 µg/ml; in short: as §3

Compound	MIC50 [1] [µg/mL]	MIC50 [2] [µg/mL]	MIC [9] [µg/mL]	further results
Cc1ccc(Oc2ccccc2-c2csc(N=C3NCCN3)n2)c(C)c1	> 16	0.5 (≈ 1.37 µM)	–	–
c1ccc(-c2nc(-c3csc(N=C4NCCCN4)n3)cs2)cc1	0.5 (≈ 1.46 µM)	< 0.063	–	remaining at 0.5 h, 0.5 µM [3]: 83%; remaining at 0.5 h, 0.5 µM [4]: 31%; fraction unbound at 24 h [5]: 0.0104; clearance [6]: 33.1 mL/min/kg; Vd [7]: 7.25 L/kg; MIC50 [8]: 8 µg/mL
Cc1ccc(Oc2ccccc2-c2csc(N)n2)c(C)c1	> 16	4 (≈ 13.5 µM)	–	–
Cc1ccc(Oc2ccccc2-c2cnc(N=C3NCCCN3)s2)c(C)c1	> 16	> 16	–	–
CC[C@@H]([C@H](C)O)n1ncn(-c2ccc(N3CCN(c4ccc(OC[C@@H]5CO[C@@](Cn6cncn6)(c6ccc(F)cc6F)C5)cc4)CC3)cc2)c1=O [POSACONAZOLE]	–	–	0.063 (≈ 0.0899 µM)	MIC50 [10]: 4 µg/mL (≈ 5.71 µM)
C[C@@H](c1ncncc1F)[C@](O)(Cn1cncn1)c1ccc(F)cc1F [VORICONAZOLE]	–	–	0.5 (≈ 1.43 µM)	Activity [11]: inactive; Activity [12]: inactive; AUC at 6 h [13]: 222 µg·h/mL; Activity [14]: 1 nmol; Activity [15]: 34 nmol; Activity [16]: 0 nmol; Activity [17]: 99 nmol; MIC50 [10]: > 16 µg/mL
c1cc(-c2nc(-c3csc(N=C4NCCCN4)n3)cs2)ccn1	–	–	0.5 (≈ 1.46 µM)	remaining at 0.5 h, 0.5 µM [3]: 58%; remaining at 0.5 h, 0.5 µM [4]: 9%; MIC50 [8]: 4 µg/mL
c1ccc(-c2nc(-c3csc(N=C4NCCCN4)n3)co2)cc1	16 (≈ 49.2 µM)	0.063 (≈ 0.194 µM)	–	–
Oc1ccc(-c2nc(-c3csc(N=C4NCCCN4)n3)cs2)cc1	–	–	2 (≈ 5.59 µM)	remaining at 0.5 h, 0.5 µM [3]: 86%; remaining at 0.5 h, 0.5 µM [4]: 53%; MIC50 [8]: > 16 µg/mL
Cc1ccc(Oc2ccccc2-c2csc(N(C)C)n2)c(C)c1	> 16	> 16	–	–
O=C(O)c1ccc(-c2nc(-c3csc(N=C4NCCCN4)n3)cs2)cc1	–	–	> 16	–
c1ccc(-c2cccc(-c3csc(N=C4NCCCN4)n3)c2)cc1	1 (≈ 2.99 µM)	< 0.063	–	–
c1ccc(-c2cc(-c3csc(N=C4NCCCN4)n3)cs2)cc1	4 (≈ 11.7 µM)	0.063 (≈ 0.185 µM)	–	remaining at 0.5 h, 0.5 µM [3]: 70%; remaining at 0.5 h, 0.5 µM [4]: 30%
CCC(C)n1ncn(-c2ccc(N3CCN(c4ccc(OCC5COC(Cn6cncn6)(c6ccc(Cl)cc6Cl)O5)cc4)CC3)cc2)c1=O (stereo not drawn) [ITRACONAZOLE]	–	–	0.25 (≈ 0.354 µM)	MIC50 [10]: > 16 µg/mL
CNC(=Nc1nc(-c2ccccc2Oc2ccc(C)cc2C)cs1)NC	> 16	> 16	–	–
